IMP-1 inh: blocks Pseudomonas aeruginosa IMP-1 metallo-beta-lactamase; purified IMP-1, nitrocefin hydrolysis, epi-absorbance fluorescence; inhibition, % at 5.6 µM; actives 0.45% (n = 290,000); AID 1556;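 active means inhibition above the mean plus 3 SD of all compounds in the same screening run, cut at about 4.5% in these data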;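 further: 0% = IMP-1 with DMSO and 100% = DMSO wells lacking enzyme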
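Test system: recombinant IMP-1 enzyme, purified / Medium: HEPES buffer pH 7.1 with ZnSO4 and Brij 35 / Doses: single dose, 5.6 µM / Times: 25 °C, 15 min preincubation, 25 min reaction / Detection: Epi-absorbance via hydrolysed-nitrocefin quenching of white-plate fluorescence, 480/530 nm, EDTA stop / Evaluation: percent inhibition from optical density relative to buffer-blank wells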
VIM-2 inhibitor: blocks Pseudomonas aeruginosa VIM-2 metallo-beta-lactamase; actives 0.89% (n = 290,000); inhibition, % at 5.6 µM; purified VIM-2, nitrocefin hydrolysis, epi-absorbance fluorescence;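 active means inhibition above the mean of all tested compounds plus 3 SD, cutoff set per screening run, cut at about 7.5% in these data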;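 further: red hydrolysis product quenches plate fluorescence so inhibitors raise well fluorescence; 0% = enzyme with DMSO and 100% = DMSO without enzyme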
ARFGAP1 inhibitor: rat ARFGAP1 inhibition; inhibition, % at 16.5 µM; Arfgap1-stimulated ARF1 GTP hydrolysis, GDP FP detection; Q62848; AID 651572; actives 0.26% (n = 360,000);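 active means inhibition above a per-plate limit, mean inhibition of low control wells plus 3 SD, cut at about 25% in these data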;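 further: 0% = DMSO wells with enzyme and 100% = wells lacking Arfgap1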
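material = rat Arfgap1 catalytic domain, aa 1-136 | also added = human ARF1(Δ1-17)-GTP substrate | compound dosing = one concentration, 16.5 µM, DMSO 1.26% | times = GTP hydrolysis reaction 2 h at 25 °C | measured by = FP, GDP Alexa 633 tracer displaced from anti-GDP antibody, 620/688 nm | evaluation = percent inhibition of Arfgap1-stimulated GTP hydrolysis | replication = single well per compound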
ASAP1 inh: ASAP1 ArfGAP inhibition | Q9ULH1 | ASAP1-stimulated ARF1 GTP hydrolysis, GDP FP detection | inhibition, % at 16.5 µM | actives 0.19% (n = 360,000); in the data active means inhibition above about 25%;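 further: 0% = vehicle with enzyme and substrate and 100% = no enzyme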
Target sequence (Q9ULH1 325-724 limits assumed): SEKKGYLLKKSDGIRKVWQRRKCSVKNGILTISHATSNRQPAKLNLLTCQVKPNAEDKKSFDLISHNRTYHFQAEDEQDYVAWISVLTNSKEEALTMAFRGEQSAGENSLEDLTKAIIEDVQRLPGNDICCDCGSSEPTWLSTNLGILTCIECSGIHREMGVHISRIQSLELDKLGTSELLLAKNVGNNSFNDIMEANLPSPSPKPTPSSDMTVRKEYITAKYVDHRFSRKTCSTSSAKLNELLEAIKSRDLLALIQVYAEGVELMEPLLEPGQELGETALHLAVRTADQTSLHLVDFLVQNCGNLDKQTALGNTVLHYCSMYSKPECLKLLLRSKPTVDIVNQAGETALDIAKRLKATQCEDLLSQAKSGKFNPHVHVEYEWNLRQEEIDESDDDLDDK
PHOSPHO1 inh: inhibitors of human PHOSPHO1 phosphatase. Q8TCT1. recombinant PHOSPHO1, absorbance phosphatase assay. inhibition, % at 13.3 µM. actives 1.1% (n = 290,000). AID 1565; in the data active means inhibition above about 60%
Target sequence (Q8TCT1 whole entry, looked up): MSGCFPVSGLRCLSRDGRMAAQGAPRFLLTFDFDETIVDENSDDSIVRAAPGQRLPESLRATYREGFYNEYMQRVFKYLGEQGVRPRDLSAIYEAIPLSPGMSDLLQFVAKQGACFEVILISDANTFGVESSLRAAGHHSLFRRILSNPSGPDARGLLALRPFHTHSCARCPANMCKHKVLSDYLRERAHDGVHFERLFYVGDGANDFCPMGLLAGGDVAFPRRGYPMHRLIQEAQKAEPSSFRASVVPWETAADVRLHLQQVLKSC
Calb FLC: affects C. albicans growth with fluconazole. C. albicans CaCi-2 + fluconazole, Alamar Blue growth, 48 h. growth inhibition, % (test concentration not listed). actives 0.57% (n = 300,000). AID 1979;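 active means growth inhibition above about 58% in most replicates, limit read from the data, passing the limit was not always enough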;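 further: all wells also contain fluconazole at 8 µg/ml as a sub-toxic cotreatment; 0% = median of DMSO wells and 100% = median of geldanamycin control wells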
* hit, by the source's call; . = no result given. Compounds with a hit are over-represented: about 2.6% of the library has one in this group of screens.

SMILES	IMP-1 inh	VIM-2 inhibitor	ARFGAP1 inhibitor	ASAP1 inh	PHOSPHO1 inh	Calb FLC
Nc1ccc(N2CCN(c3ccc(F)cc3)CC2)cc1	-4.7	-4.0	0.5	8.2	38.5	102.6*
Cc1cc(-c2csc(N)n2)c(C)n1Cc1ccco1	-0.1	-0.9	-0.5	11.0	61.2*	2.5
O=C(NCc1ccccc1)C(C1CC1)n1c(=O)c(-c2ccco2)nc2ccccc21 (stereo unspecified)	.	.	-14.9	-4.9	.	.
COc1cnn(-c2ccccc2)c(=O)c1SCc1ccc(Cl)c(Cl)c1	-1.4	1.9	0.5	-5.5	87.9*	-29.9
CC(C)CNc1ncnc2c1ncn2[C@H]1CN(CCc2ccccc2)C[C@@H](CO)O1	.	.	-11.2	4.6	.	.
COc1ccc2c(c1OC)c(=O)n1c3ccc(OC(C)C(=O)NCCCN4CCOCC4)cc3c3ccnc2c31 (stereo unspecified)	-1.5	11.4*	.	.	54.5	-3.8
Cc1cccc(-c2ccc([N+](=O)[O-])cc2CN2CCN(c3ncc(Cc4ccccc4)cn3)CC2)c1	.	.	10.9	-5.5	.	.
Cc1cccc(NCc2n[nH]c(=S)n2-c2ccccc2)c1	-3.6	-4.5	-14.5	0.8	94.2*	3.4
C=CCNC(=S)N/N=C(\C)c1cccnc1	-3.9	-0.4	0.2	6.6	-27.4	-1.4
C#CCNC(=O)C[C@H]1C[C@@]2(C(=O)OC)C(=C[C@H](C3CCCC3)O[C@@H]2C)N(CCCCCCCC)C1=O	.	.	8.4	-17.3	.	.
C[C@H]1[C@H](c2ccccc2)Oc2cccc(NCCc3ccccc3)c2S(=O)(=O)N1Cc1cccc(Cl)c1	.	.	0.8	13.3	.	.
Nc1ccn([C@@H]2O[C@H](C(=O)Nc3ccc(Oc4ccccc4)nc3)[C@@H](O)[C@H]2O)c(=O)n1	.	.	12.1	5.5	.	.
CCn1c(=O)cc(SCC(=O)N2CCN(c3ccccc3OC)CC2)c2ccccc21	-0.7	-1.8	-0.6	3.3	62.6*	-5.0
O=C(NC(=S)Nc1ccc(F)c(Cl)c1)C1CC1	-1.5	-1.0	-9.6	-5.5	17.8	11.3
O=C(c1cc2c(s1)CCCCC2)N1CCN(c2ncccn2)CC1	-1.5	-1.5	4.5	-11.3	-20.1	76.1*
N=c1sccn1CC(=O)Nc1cc(Cl)ccc1Oc1ccccc1	-4.4	-5.5	.	.	68.8*	-2.4
COc1cc(CNn2c(C)n[nH]c2=S)cc(Cl)c1OCc1ccc(F)cc1	-3.3	-6.2	5.9	-3.1	89.7*	27.0
Cc1ccc(OCC(=O)Oc2cccc(C)c2C)cc1	-5.8	-4.9	9.5	-9.0	8.5	-6.3
COCCNC(=O)C1(C)CCN(C(=O)/C=C/c2ccccc2)C1 (stereo unspecified)	.	.	-2.1	-13.1	.	.
O=C1SC(SCc2ccccc2)=N/C1=C\c1ccco1	2.3	-3.5	4.8	0.8	2.2	-19.8
CC1(c2ccc(Cl)c(Cl)c2)NC(=S)N2C1NC(=S)N2c1ccccc1 (stereo unspecified)	-3.4	-2.1	-4.7	10.0	88.9*	2.1
COCCc1ccc(OC2(C)CCN(Cc3ccc(OC)c4ccccc34)C2)cc1 (stereo unspecified)	.	.	5.3	3.1	.	.
Cc1ccc(Nc2nc(-c3sc(N)nc3C)cs2)cc1	0.9	1.2	3.8	0.5	-11.3	22.0
CC(C)(C)OC(=O)NCCC(=O)N/N=C/c1ccc2ncccc2c1	-3.7	-3.1	1.2	7.6	41.8	2.3
O=C(CSc1cccc[n+]1[O-])c1cc(Cl)ccc1Cl	-4.2	-3.1	-7.6	-5.3	-2.1	100.4*
SMILES	IMP-1 inh	VIM-2 inhibitor	ARFGAP1 inhibitor	ASAP1 inh	PHOSPHO1 inh	Calb FLC
Cc1c(Cl)ccc2c1NC(=O)[C@]21N[C@@H](Cc2ccccc2)[C@H]2C(=O)N(c3ccc(F)cc3)C(=O)[C@H]21	-5.7	-1.8	1.6	-7.3	5.5	89.1*
CCCc1nc2sc(C(=O)OCC)c(N)c2c2c1COC(C)(C)C2	6.2*	-0.7	12.5	5.3	47.4	-2.4
COc1ccc(/C=N/NC(=O)c2ccc(-c3ccccc3)cc2)cc1O	-4.5	-2.7	12.8	15.1	28.4	82.9*
CC(C)CC(=O)NC(=S)NNC(=O)c1ccc(NC(=O)C2CCCCC2)cc1	-1.7	-2.0	-5.7	-5.9	-29.6	75.5*
S=C1NCN(CC2CC2)CN1	.	.	1.6	5.0	.	.
COc1ccc(C)cc1NC(=O)CCC(=O)Nc1ccc2nc(N3CCN(C)CC3)cc(C)c2c1	-2.1	-3.2	.	.	-6.8	-2.1
Nc1ccc(N2CCCCCC2)cc1	-1.6	0.6	.	.	39.1	.
O=C(Cc1cn(Cc2ccccc2)c2ccccc12)Nc1ccc(Nc2cccnc2)cc1	.	.	11.5	13.3	.	.
S=c1nc(-c2ccccc2)n(-c2ccccc2)[nH]1	-0.1	9.8*	2.8	12.6	-76.3	-5.0
Cc1ccc(NC(=O)C2CCN(S(=O)(=O)c3cccs3)CC2)c(O)c1	-3.5	-2.8	4.3	5.5	62.4*	11.7
O=c1/c(=C\c2cc([N+](=O)[O-])cc([N+](=O)[O-])c2O)sc2nc3ccccc3n12	-1.9	-3.1	.	.	66.8*	.
CC(=O)c1ccc(OCc2cc(C(=O)NC(C)c3cnn(C)c3)no2)cc1 (stereo unspecified)	-3.2	-1.9	-2.9	-11.3	61.7*	6.0
Cc1ccccc1-n1c(Cc2cccs2)n[nH]c1=S	-0.2	3.2	2.7	-1.2	20.3	5.2
CC(=O)N1CCN(c2ccc(NC(=O)c3ccc(Cl)cc3)cc2)CC1	-1.6	-0.9	-0.4	-4.8	39.5	6.0
CC(=O)Nc1ccc(OCCC[n+]2ccccc2)cc1	1.1	0.2	-1.1	16.0	60.1*	-10.4
CC(C)(C)C(=O)NC(=S)NNC(=O)c1ccc(-c2ccccc2)cc1	-1.8	-2.9	.	.	-77.9	98.2*
COc1ccc(-c2cc(C(=O)Nc3ccccc3SC)no2)cc1	-1.5	-0.5	7.8	0.0	1.0	-11.1
COc1ccc(/C=N/NC(=O)c2ccc(C)cc2)cc1CN1CCN(c2ccc(F)cc2)CC1	-3.5	-1.4	.	.	-2.3	-2.1
CCc1cc(C(=O)OC)c(NC(=O)CCC(=O)O)s1	14.8*	1.4	7.5	-14.3	31.7	12.9
CCOC(=O)N1CCN(C(=O)C2CCC(=O)N(CCCc3ccccc3)C2)CC1 (stereo unspecified)	-1.1	-1.1	-0.4	0.1	61.0*	-2.6
CCN1CCN(C(=O)c2cc3c(-c4ccc(Cl)cc4)nn(C)c3s2)CC1	0.3	11.5*	7.3	-3.6	8.6	9.7
COc1ccc(CCNCc2ccc(OCc3ccc(Cl)nc3)c(OC)c2)cc1OC	-1.7	-2.9	5.0	-6.5	9.5	-0.7
CCOC(=O)c1c(NC(=S)NCC2CCCO2)sc(C)c1C (stereo unspecified)	-3.8	-3.0	4.6	0.2	36.3	85.0*

Screening data: PubChem BioAssay, several laboratories
